In one data set the test system is Nrf2. The conditions noted are these: in vivo in mice; cited from earlier work.
The subject of data set [1] is bladder cancer. Particulars: occupationally exposed workers; cited from earlier work.
For another data set, the system named is humans. Particulars: ref International Agency for Cancer; cited from earlier work.
For data set [2] the following is noted: rats, urine; cited from earlier work.
In a further data set the test system is mice. The conditions noted are these: oral administration, hydrochloride salt, ref International Agency for Cancer; cited from earlier work.
In the next data set the test system is rats. Particulars: oral administration, hydrochloride salt, ref International Agency for Cancer; cited from earlier work.
The next data set concerns hepatic DNA. The conditions noted are these: rats given 0.5 mmol/kg, 24 h, HPLC/MS/MS; cited from earlier work.
Data set [3] relates to bladder cancer. The conditions noted are these: population-based study, Los Angeles county; cited from earlier work.
The next data set has as its system tissue DNA. Particulars: C57/BL6 mice, dose ∼1 μmol/kg, accelerator mass spectrometry; cited from earlier work.
The test system of data set [4] is AA8 CHO cells (NER proficient) and UV5 cells (NER deficient). As to the kind of experiment: aprt mutant fraction in AA8 and UV5 CHO cells, 8-azaadenine selection. Particulars: absence of human liver S9, 100 μM–1 mM. It is filed as cell-based, Chinese hamster. The method in brief:
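AA8 (NER-proficient) and UV5 (NER-deficient, XPD/ERCC2 defect) CHO cells, neither expressing significant phase I or phase II enzymes, were exposed without human liver S9. Doses were parent alkylanilines at 50 μM–1 mM, or N-hydroxy and aminophenol metabolites at 5–500 μM. Mutant fraction at the heterozygous aprt locus was determined by 8-azaadenine selection.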

Data set [5] has the same test system. It is filed as cell-based, Chinese hamster. Particulars: for cytotoxicity: AA8 and UV5 cells, absence of human liver S9, 100 μM–1 mM; for influence of NER status on cytotoxicity: UV5 (NER deficient) versus AA8 (NER proficient), absence of human liver S9. The method in brief: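 AA8 (NER-proficient) and UV5 (NER-deficient; induced XPD/ERCC2 defect) CHO lines, neither expressing significant phase I or II enzymes, exposed to parent alkylanilines at 50 μM–1 mM without human liver S9. Viability was scored by trypan blue exclusion 24 h after treatment.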

The next data set has as its system ct-DNA. As to the kind of experiment: Effect of Phase II conjugation activity on DNA adduct formation in vitro. It is filed as biochemical. The conditions noted are these: human liver S9, 1 μM [14C]amine, 6 h at 37°C, NAT cofactors.
Data set [6] has as its system CHO cells that are NER deficient (or proficient) and express mouse P4501A2 plus human aryl sulfotransferase or NAT genes. It counts as cell-based, Chinese hamster. The conditions noted are these: two cell lines both deficient in NER, one expressing CYP1A2 and NAT2, 100 μM –1 mM. The gist of the method: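 These are engineered CHO lines, heterozygous at aprt. UV5 (NER-deficient, XPD/ERCC2 defect) transfected with mouse CYP1A2, then human NAT2 or aryl sulfotransferase; NER-proficient counterparts were included. Parent alkylanilines were dosed at 50 μM–1 mM, and N-hydroxy or aminophenol metabolites at 5–500 μM. Mutant fraction was determined by 8-azaadenine selection.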

Data set [7] relates to human lymphoblastoid TK6 cells. The conditions noted are these: cited from earlier work; for cell death: TK6 cells; for viability: TK6 cells exposed to millimolar concentrations.
In data set [8] the test system is CHO cells that are NER deficient (or proficient) and express mouse P4501A2 plus human aryl sulfotransferase or NAT genes. It counts as cell-based, Chinese hamster. The conditions noted are these: for contribution of aryl sulfotransferase relative to NAT2: NER-deficient cells expressing CYP1A2 and either phase II enzyme; for potency in inducing both responses (cytotoxicity and mutagenicity), influence of NER status: cell lines expressing CYP1A2 and NAT2; for cytotoxicity: two cell lines both deficient in NER, one expressing CYP1A2 and NAT2, 100 μM –1 mM. The method in brief: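 CHO lines derived from AA8 via UV5 (NER-deficient through an induced XPD/ERCC2 defect). UV5P3 carries mouse CYP1A2 cDNA and was further transfected with human aryl sulfotransferase (HAST1) or NAT2; NER-proficient counterparts were also used. Exposure to parent alkylanilines at 50 μM–1 mM, or to N-hydroxy or aminophenol metabolites at 5–500 μM. Viability was scored by trypan blue exclusion 24 h after treatment.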

Data set [9] has as its system HPRT gene of human lymphoblastoid TK6 cells. The conditions noted are these: cited from earlier work.
The test system of data set [10] is mouse L5178Y lymphoma cells. The conditions noted are these: with and without exogenous metabolic activation; cited from earlier work.
Another data set relates to human liver microsomes. The conditions noted are these: unpublished results; cited from earlier work.
The subject of another data set is E.coli K12. The conditions noted are these: host-mediated assay after feeding to mice; cited from earlier work.
For the next data set, the system named is Escherichia coli. The conditions noted are these: cited from earlier work.
Another data set concerns rat hepatocytes. Particulars: cited from earlier work.
Another data set concerns Salmonella typhimurium. Particulars: multiple bacterial strains, presence or absence of exogenous activating systems; cited from earlier work.
Data set [11] deals with Chinese hamster ovary (CHO) cells. The conditions noted are these: with and without exogenous metabolic activation; cited from earlier work.
For a further data set, the system named is male and female rats. Particulars: dose-dependent; cited from earlier work.
A further data set relates to rat liver microsomes. Particulars: unpublished results; cited from earlier work.
For another data set, the system named is bone marrow of male mice. The conditions noted are these: oral doses of up to 375 mg/kg/day; cited from earlier work.
Another data set relates to Drosophila melanogaster. Particulars: feeding or injecting; cited from earlier work.
Data set [12] concerns recombinant human P450s (1A1, 1A2, 1B1, 2A6 and 2E1). Particulars: five recombinant human P450s tested; unpublished results; cited from earlier work.
The test system of a further data set is Calf thymus DNA. As to the kind of experiment: Formation of DNA adducts by [14C]alkylanilines in vitro with human hepatic S9. It is filed as biochemical. The conditions noted are these: human S9, 25–1000 nM alkylaniline (Figure 3). The method in brief: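 Calf thymus DNA (1 mg/ml) was incubated with human hepatic S9 (2 mg/ml) in 50 mM Tris pH 7.4 with NADPH regeneration (1.3 mM NADP+, 3.3 mM glucose-6-phosphate, 3.3 mM MgCl2, 0.1 U G6P dehydrogenase) and [14C]alkylaniline at 25, 100 or 1000 nM. Purified DNA-bound radiolabel was measured by accelerator mass spectrometry, as adducts per 10^8 nucleotides (±SD; N = 4).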

In data set [13] the test system is S9 from human, rat, dog and mouse liver. Particulars: cited from earlier work.
Data set [14] has as its system 12-O-tetradecanoyl phorbol 13-acetate responsive element and nuclear factor-kappaB-binding activity. Particulars: in an ROS-dependent fashion; cited from earlier work.

A value given as a limit tells only on which side of the number the result lay.

On to `CC(=O)Nc1ccc(O)cc1` [acetaminophen], for which the Nrf2 nuclear translocation result with Nrf2 is recorded as “can initiate nuclear translocation of Nrf2”.

In the case of `Cc1ccccc1N` [o-toluidine], the human carcinogenicity finding result in the data set on bladder cancer [1] is recorded as “is indeed a human bladder carcinogen”. In addition, in the data set on humans, the carcinogenicity category entry was “Group 1”. Besides, the “production of an N-hydroxylamine in vivo” value in data set [2] is “urinary excretion of N-hydroxy-o-toluidine”. In addition, the tumour induction entry in the data set with mice was “increased incidence of haemangiomas and haemangiosarcomas and hepatocellular carcinomas or adenomas”; in the data set on rats it was “increased the incidence of tumours in multiple organs”.

Regarding `Nc1ccc(-c2ccccc2)cc1` [4-aminobiphenyl, reference compound], the “hepatic DNA adducts” value with hepatic DNA is ~500 adducts per 10^8 normal bases.

Consider `Cc1ccc(N)c(C)c1` [2,4-dimethylaniline], for which, in the data set with hepatic DNA, the “hepatic DNA adducts” value is on record as < 3.2 adducts per 10^8 normal bases.

Regarding `Cc1cc(C)cc(N)c1` [3,5-DMA, 3,5-dimethylaniline], the “association with bladder cancer risk” value with bladder cancer [3] is “independently associated with risk for development of bladder cancer”. The “labeling of tissue DNA” value in the data set with tissue DNA is “detectable labeling of DNA”. For the same compound, the mutagenicity result in data set [4] was “not mutagenic”. Further, in [5], the cytotoxicity result is “cytotoxic” and the “influence of NER status on cytotoxicity” value was “enhanced by NER deficiency”. The “enhancement of DNA adduct formation by promotion of NAT activity” value in the data set on ct-DNA was found to be 53%. Besides, the mutagenicity entry in data set [6] is on record as “mutagenic only in cells expressing the metabolizing enzymes”. Also, the cell death entry in data set [7] was “induced cell death”. For the same compound, in data set [8], the “contribution of aryl sulfotransferase relative to NAT2” value is listed as “more effective in potentiating cytotoxicity but not mutagenicity”; the “potency in inducing both responses (cytotoxicity and mutagenicity), influence of NER status” value is given as “greatly enhanced in the NER-deficient cells”; the cytotoxicity entry was “cytotoxic”.

Regarding `Cc1cc(C)cc(NO)c1` [N-hydroxy-3,5-DMA], the HPRT mutagenicity entry in [9] is listed as “mutagenic”.

`Cc1cccc(C)c1N` [2,6-DMA, 2,6-dimethylaniline]: the “association with bladder cancer risk” value in the data set on bladder cancer [3] is “independently associated with risk for development of bladder cancer”. The mutation induction result in data set [10] is given as “induced mutations”. In the data set on tissue DNA, the “labeling of tissue DNA” value is “detectable labeling of DNA”. Moreover, the results for the mutagenicity result (in data set [4]; with Salmonella typhimurium; in data set [6]) were “not mutagenic”, “neither mutagenic” and “mutagenic only in cells expressing the metabolizing enzymes”, respectively. Further, the “conversion to the corresponding hydroxylamine” value is listed as “readily apparent” with human liver microsomes and “undetectable activity” in the data set on rat liver microsomes. The genotoxic effect entry with E.coli K12 was “No genotoxic effect”. For the same compound, in the data set with humans, the carcinogenicity category entry is “Group 2B”. Moreover, the cytotoxicity result in [5] and in data set [8] was “cytotoxic” in each case. Also, the “influence of NER status on cytotoxicity” value in data set [5] was “enhanced by NER deficiency”. Moreover, the “activity in DNA damage and repair assay” value with Escherichia coli was “nor was it active”. For the same compound, in the data set on rat hepatocytes, the “unscheduled DNA synthesis” value is “did not induce unscheduled DNA synthesis”. The “hepatic DNA adducts” value with hepatic DNA was < 3.2 adducts per 10^8 normal bases. Further, the genotoxic effects induced result in data set [11] was “sister chromatid exchange and chromosomal aberrations”. Further, the tumour induction result in the data set on male and female rats was “inducing carcinomas and papillary adenomas of the nasal cavity”. In the data set with bone marrow of male mice, the micronuclei entry is “No increase of micronuclei”. Also, the “decrease of DNA adduct level by promotion of NAT activity” value with ct-DNA was 78%. The “sex-linked recessive lethal effect” value with Drosophila melanogaster is given as “nor was feeding or injecting it effective”. In addition, the cell death entry in [7] is reported as “induced cell death”. In data set [8], the “contribution of aryl sulfotransferase relative to NAT2” value is given as “more effective in potentiating cytotoxicity but not mutagenicity”. In [8], the “potency in inducing both responses (cytotoxicity and mutagenicity), influence of NER status” value is recorded as “greatly enhanced in the NER-deficient cells”. For the same compound, the N-hydroxylation activity result in [12] is “only 2A6 exhibited N-hydroxylation activity”.

With `CCc1cccc(N)c1` [3-EA, 3-ethylaniline], the “association with bladder cancer risk” value in the data set on bladder cancer [3] is “independently associated with risk for development of bladder cancer”. In the data set on Calf thymus DNA, the “DNA binding of 3-EA compared with the other two alkylanilines” value is reported as “nearly identical to ∼6-fold less”. Moreover, in the data set with tissue DNA, the “labeling of tissue DNA” value is recorded as “detectable labeling of DNA”. In the data set on ct-DNA, the “decrease of DNA adduct level by promotion of NAT activity” value was determined as 28%. The viability entry in data set [7] is listed as “did not cause reduced viability”. Further, the “N-hydroxylation rate compared with 3,5-DMA or 2,6-DMA” value in data set [13] is recorded as “several times greater”.

Regarding `CCc1cccc(NO)c1` [N-hydoxy-3-EA], the viability entry in data set [7] is listed as “did not cause reduced viability”.

With `N[C@@H](CCC(=O)N[C@@H](CSc1cc(O)c(SC[C@H](NC(=O)CC[C@H](N)C(=O)O)C(=O)NCC(=O)O)c(SC[C@H](NC(=O)CC[C@H](N)C(=O)O)C(=O)NCC(=O)O)c1O)C(=O)NCC(=O)O)C(=O)O` [TGHQ, 2,3,5-tris-(glutathion-S-yl)hydroquinone], the “effect on TRE and NF-kappaB-binding activity” value in [14] is recorded as “modulates”.

The values are drawn from PMC2802674 (Carcinogenesis, 2009).
